Measured values gathered from unrelated publications.
Protocols differ between the studies behind these lines.
Target: Cyclin-dependent kinase 2 homolog (CRK2, Plasmodium falciparum, UniProt P61075)

For `Cc1cnn2ncc(-c3ccnc(N(C)C)n3)c2c1`, the remaining binding was 82% (binding; 1 µM).
`Nc1ncnc2occ(-c3ccc(NC(=O)Nc4cc(C(F)(F)F)ccc4F)cc3)c12` gave a remaining signal of 60% (cell-free assay; inhibitor; 20 µM).
`Nc1ncc2c(n1)-c1c([nH]c3ccc(C#CC4CC4)cc13)CCCC2` gave a remaining binding of 100% (binding; competition with immobilised ligand; 1 µM).
`C[C@@H](c1ccc(-n2cnc3c(N)ncnc32)cc1)N1CCc2nn(C)c(Cc3ccccc3)c2C1=O` gave a remaining binding of 83% (binding; competition with immobilised ligand; 0.1 µM).
`CNC(=O)[C@@H]1CC[C@@H](n2c(-c3ccc4cnccc4c3)nc3ccc(C(=O)NCc4cccc(C(N)=O)c4)cc32)C1` gave a remaining binding of 99% (binding; competition with immobilised ligand; 1 µM).
`FC(F)(F)Oc1cccc(-c2cnc3ccc(-c4ccncc4)nn23)c1` has a remaining binding of 87% (cell-free assay; competition with immobilised ligand; 5 µM).
`c1cncc(-c2cccc(Nc3nccc(NC4CCCCC4)n3)c2)c1` has a remaining binding of 100% (binding; competition with immobilised ligand; 10 µM).
With `N[C@@H]1CCN(c2nccc(-c3cnn4ncccc34)n2)C1` the remaining binding was 84% (binding; 1 µM).
With `COc1cnc(Nc2cccc(S(N)(=O)=O)c2)nc1N1CCN(c2ccccc2)C(=O)C1` the remaining binding was 100% (binding; competition with immobilised ligand; 1 µM).
The remaining binding of `CCN1CCN(Cc2ccc(C(=O)Nc3ccc(C)c(Oc4ccc5c(c4)CC(=O)N5)c3)cc2C(F)(F)F)CC1` is reported as 100% (binding; competition with immobilised ligand; 1 µM).
With `Cc1ccc(-c2cnc([C@@]3(O)CC[C@H](C(=O)O)C(C)(C)C3)s2)cc1Nc1cccc(C(F)(F)F)n1` the remaining binding was 33% (binding; competition with immobilised ligand; 1 µM).
The remaining signal of `CN(C)c1nccc(-c2cnc3ncccn23)n1` is reported as 72% (cell-free assay; 1 µM).
The remaining activity of `Cc1ccc(C(=O)Nc2ccc(CN3CCN(C)CC3)c(C(F)(F)F)c2)cc1C#Cc1cnc2cccnn12` is reported as 94% (enzyme activity; inhibitor; 23.5 nM).
With `O=C(NCC1CCOCC1)c1n[nH]cc1NC(=O)c1c(F)cccc1F` the remaining binding was 100% (binding; competition with immobilised ligand; 1 µM).
For `Cc1nn(C)cc1-c1nc2c(N3CCN(Cc4ccc(Cl)cc4)CC3)c(Cl)cnc2[nH]1`, the remaining binding was 100% (binding; competition with immobilised ligand; 1 µM).
For `O=C(Nc1c[nH]nc1C(=O)NC1CCNCC1)c1cc(F)cc(F)c1`, the remaining binding was 89% (binding; competition with immobilised ligand; 1 µM).
The remaining binding of `C=CC(=O)N1CCC(C(=O)NCC(=O)N2CCN(c3nc(-c4cnc(N)nc4C(F)F)nc(N4CCOCC4)n3)CC2)CC1` is reported as 65% (binding; competition with immobilised ligand; 1 µM).
